Reference: ChEMBL document CHEMBL3045616, “Synthetic pyrazole derivatives as growth inhibitors of some phytopathogenic fungi” (J Agric Food Chem, 2007)

Assays:
Botrytis cinerea [1] = test: Antifungal activity against logarithmic phase of Botryotinia fuckeliana ATCC 48339 assessed as growth inhibition measured at 5 days post-drug treatment; format: functional, organism-based; settings: ATCC 48339, 120 h
Method in brief: (§1)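 Log-phase mycelium grown on cellophane over PDA (pH 5.6, 26 ± 1 °C) moved to PDA containing compound at 10, 50 and 100 µg mL^-1 final, with 0.1% DMSO in test and control media. Colony diameter was measured daily for 5 days, in triplicate, relative to untreated controls. IC50 came from curves of activity (%) versus log inhibitor concentration.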

Botrytis cinerea [2] = test: Antifungal activity against logarithmic phase of Botryotinia fuckeliana ATCC 48339 assessed as growth inhibition at 100 ug/ml measured at 5 days post-drug treatment; format: functional; settings: ATCC 48339, 120 h, read-out: GI
Method in brief: (§2)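 Log-phase mycelium (from 10 mm stationary-phase disks grown on cellophane over PDA, pH 5.6, 26 ± 1 °C) moved to PDA with compound added from DMSO stock at 45 °C. Final concentrations were 10, 50 or 100 µg mL^-1, with 0.1% DMSO in test and control media. Colony diameter was read daily for 5 days, in triplicate, as % of untreated control.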

Botrytis cinerea [3] = test: Antifungal activity against logarithmic phase of Botryotinia fuckeliana ATCC 48339 assessed as growth inhibition at 50 ug/ml measured at 5 days post-drug treatment; format: functional; settings: ATCC 48339, 120 h, read-out: GI; method in brief: as §2
Botrytis cinerea [4] = test: Antifungal activity against logarithmic phase of Botryotinia fuckeliana ATCC 48339 assessed as growth inhibition at 10 ug/ml measured at 5 days post-drug treatment; format: functional; settings: ATCC 48339, 120 h, read-out: GI; method in brief: as §2
Pyricularia grisea [5] = test: microbe, parasite or virus in culture; format: functional; settings: ATCC 64413, 120 h, read-out: GI
Pyricularia grisea [6] = test: microbe, parasite or virus in culture; format: functional; settings: ATCC 64413, 120 h, read-out: GI; remark: listed apart in the source
Pyricularia grisea [7] = test: microbe, parasite or virus in culture; format: functional; settings: ATCC 64413, 120 h, read-out: GI; remark: listed apart in the source
Globisporangium ultimum [8] = test: Antifungal activity against logarithmic phase of Pythium ultimum ATCC 58812 assessed as growth inhibition at 100 ug/ml measured at 5 days post-drug treatment; format: functional; settings: ATCC 58812, 120 h, read-out: GI; method in brief: as §2
Globisporangium ultimum [9] = test: Antifungal activity against logarithmic phase of Pythium ultimum ATCC 58812 assessed as growth inhibition at 50 ug/ml measured at 5 days post-drug treatment; format: functional; settings: ATCC 58812, 120 h, read-out: GI; method in brief: as §2
Globisporangium ultimum [10] = test: Antifungal activity against logarithmic phase of Pythium ultimum ATCC 58812 assessed as growth inhibition at 10 ug/ml measured at 5 days post-drug treatment; format: functional; settings: ATCC 58812, 120 h, read-out: GI; method in brief: as §2
Pyricularia grisea [11] = test: microbe, parasite or virus in culture; format: functional, organism-based; settings: ATCC 64413, 120 h
[12] = Ratio of IC50 for photosynthetic electron transport in active intact chloroplast thylakoid membrane of Spinacea oleracea L. leaves to IC50 for Pythium ultimum ATCC 58812
[13] = In vitro inhibition of basal rate of photosynthetic electron transport (Hill reaction) in active intact chloroplast thylakoid membrane of Spinacia oleracea (spinach) leaves assessed as inhibition of light-driven ferricyanide reduction at 5 uM measured at 24 degC at 30 s intervals for 10 min (reference value: 100 +/-3.1%)
Globisporangium ultimum [14] = test: Antifungal activity against logarithmic phase of Pythium ultimum Trow ATCC 58812 assessed as growth inhibition measured at 5 days post-drug treatment; format: functional, organism-based; settings: ATCC 58812, 120 h; method in brief: as §1

Structure (SMILES)	IC50 (Botrytis cinerea [1]) [µM]	inhibition of growth at 100 µg/mL (Botrytis cinerea [2]) [%]	inhibition of growth at 50 µg/mL (Botrytis cinerea [3]) [%]	inhibition of growth at 10 µg/mL (Botrytis cinerea [4]) [%]	inhibition of growth at 100 µg/mL (Pyricularia grisea [5]) [%]	inhibition of growth at 50 µg/mL (Pyricularia grisea [6]) [%]	inhibition of growth at 10 µg/mL (Pyricularia grisea [7]) [%]	inhibition of growth at 100 µg/mL (Globisporangium ultimum [8]) [%]	inhibition of growth at 50 µg/mL (Globisporangium ultimum [9]) [%]	inhibition of growth at 10 µg/mL (Globisporangium ultimum [10]) [%]	IC50 (Pyricularia grisea [11]) [µM]	Ratio IC50 [12]	IC50 [13] [µM]	IC50 (Globisporangium ultimum [14]) [µM]
O=C(Nc1ccccc1)c1ccccc1I [BENODANIL]	66	97.6	91.2	6.3										
CCOC(=O)c1cn[nH]c1NC(=S)Nc1cccc(Cl)c1	31	76.2	56.8	56	26	18	16.6	60.8	38.1	32.9				
O=c1c2cn[nH]c2[nH]c(=S)n1-c1ccccc1Cl	83	66.2	63.8	40										
CCOC(=O)c1cn[nH]c1NC(=S)Nc1ccccc1Cl		36	30.9	4.3	67	60.9	48.7	70	68.7	66.5	48			
Cc1c(C(=O)O)c(C(=O)NC(C)(C)C)nn1-c1ccc(Cl)cc1		49.9	49.3	45.6	33.2	31.5	20.9	69.3	69.3	47.2		25	950	38
